# Measured values from ChEMBL document CHEMBL1921732, “Alkaloids from the Chinese vine Gnetum montanum” (J Nat Prod, 2011).
# Active and inactive are the calls of the source. The rule behind the calls is not given here.
# Legend:
# Staphylococcus aureus = experiment: Antibacterial activity against methicillin-resistant Staphylococcus aureus 01A1095 assessed as growth inhibition at 350 uM after 19 hrs; assay type: functional
# In short: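 Strain 01A1095 optical-density viability assay in caMH broth at 1980 CFU/well. Compounds were in DMSO (final 1.75%) and added before the bacteria. Plates were incubated at 37°C until OD620 reached 0.7-0.8, cooled 30 min and read at 620 nm. Vehicle served as the uninhibited-growth control and ciprofloxacin at 500 µg/mL as the kill control in internal control wells.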
# Pseudomonas aeruginosa [1] = experiment: Antibacterial activity against Pseudomonas aeruginosa PAO1 assessed as growth inhibition at 87.5 uM; assay type: functional; details: read-out: GI
# [2] = Selectivity ratio of antimicrobial activity for Pseudomonas aeruginosa PAO1 over methicillin-resistant Staphylococcus aureus 01A1095; assay type: functional
# Pseudomonas aeruginosa [3] = experiment: Antibacterial activity against Pseudomonas aeruginosa PAO1; assay type: functional, organism-based
# Pseudomonas aeruginosa [4] = experiment: Antibacterial activity against Pseudomonas aeruginosa PAO1 assessed as growth inhibition at 175 uM; assay type: functional; details: read-out: GI
# Pseudomonas aeruginosa [5] = experiment: Antibacterial activity against Pseudomonas aeruginosa PAO1 assessed as growth inhibition at 350 uM; assay type: functional, organism-based
Compound,growth inhibition (GI) (Staphylococcus aureus),growth inhibition (GI) (Pseudomonas aeruginosa [5]),other results
COc1cc2c3c(cc4cc(O)c(O)cc4c3c1O)[N+](C)(C)CC2,inactive,–,inhibition of growth at 87.5 µM (Pseudomonas aeruginosa [1]): 59%
O=C([O-])C(F)(F)F.Oc1cc2c(cc1O)[C@@H]1c3ccc(O)c(O)c3C[C@H]3Cc4cc(O)c(O)cc4[N+]31CC2 (some centres undefined),–,–,"inhibition of growth at 350 µM (Staphylococcus aureus; 01A1095, 19 h, read-out: GI): 55%; Selectivity ratio [2]: 36; IC50 (Pseudomonas aeruginosa [3]): 9.8 µM; MIC (Pseudomonas aeruginosa [3]): 35 µM"
COc1cc2c3c(c1O)-c1cc(O)c(O)cc1CC3[N+](C)(C)CC2 (racemic),inactive,–,inhibition of growth at 175 µM (Pseudomonas aeruginosa [4]): 59%
COc1cc2c(cc1O)C(Cc1ccc(O)c(O)c1)[N+](C)(C)CC2 (racemic),inactive,inactive,–
COc1cc2c(cc1O)C(Cc1ccc(O)cc1)[N+](C)(C)CC2 (racemic),inactive,inactive,–
C[N+]1(C)CCc2cc(O)c(O)cc2C1Cc1ccc(O)c(O)c1 (racemic),inactive,inactive,–
